Results reported in ChEMBL document CHEMBL3627613, “4-Aminoquinoline derivatives as novel Mycobacterium tuberculosis GyrB inhibitors: Structural optimization, synthesis and biological evaluation” (Eur J Med Chem, 2015).
Converted amounts (≈) assume the structure as drawn.

Columns and labels:
[1] = system: Mycobacterium tuberculosis; assay: Antimycobacterial activity against Mycobacterium tuberculosis H37Rv assessed as growth inhibition incubated for 7 days by microplate alamar blue assay; assay type: functional; conditions: 168 h
Procedure, shortened: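 M. tuberculosis H37Rv inoculum from fresh LJ medium, resuspended in 7H9 broth (0.1% casitone, 0.5% glycerol, OADC), set to McFarland No. 1 and diluted 1:20. Two-fold serial compound dilutions in 7H9-S, with growth and sterile controls. Incubated 7 days at 37 °C, then alamar blue overnight. MIC is the lowest concentration preventing the blue-to-pink colour change.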

[2] = target: DNA gyrase subunit A/DNA gyrase subunit B (Mycobacterium tuberculosis (strain ATCC 25618 / H37Rv), UniProt P9WG45+P9WG47); assay: Inhibition of DNA gyrase GyrA/GyrB in Mycobacterium tuberculosis incubated for 30 mins assessed as reduction in supercoiling of relaxed relaxed pBR322 DNA by ethidium bromide staining based agarose gel electrophoresis method
Sequence of DNA gyrase subunit A/DNA gyrase subunit B (P9WG45 whole entry): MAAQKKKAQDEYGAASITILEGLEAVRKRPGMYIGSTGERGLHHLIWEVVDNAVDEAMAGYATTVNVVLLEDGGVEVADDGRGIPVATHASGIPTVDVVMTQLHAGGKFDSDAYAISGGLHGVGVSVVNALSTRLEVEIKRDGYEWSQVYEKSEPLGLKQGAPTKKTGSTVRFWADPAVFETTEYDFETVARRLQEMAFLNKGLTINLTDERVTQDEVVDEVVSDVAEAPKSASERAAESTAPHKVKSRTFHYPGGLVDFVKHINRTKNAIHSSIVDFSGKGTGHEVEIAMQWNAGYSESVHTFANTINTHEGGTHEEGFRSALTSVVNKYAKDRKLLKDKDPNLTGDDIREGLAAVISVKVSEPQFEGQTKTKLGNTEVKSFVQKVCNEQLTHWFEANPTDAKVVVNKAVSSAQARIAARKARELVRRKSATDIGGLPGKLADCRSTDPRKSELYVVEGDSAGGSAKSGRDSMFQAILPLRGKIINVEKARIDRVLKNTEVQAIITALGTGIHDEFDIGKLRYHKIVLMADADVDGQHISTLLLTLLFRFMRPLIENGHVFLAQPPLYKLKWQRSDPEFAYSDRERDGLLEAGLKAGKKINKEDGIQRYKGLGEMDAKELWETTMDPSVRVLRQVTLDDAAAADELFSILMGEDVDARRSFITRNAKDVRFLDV
Sequence of DNA gyrase subunit A/DNA gyrase subunit B (P9WG47 whole entry): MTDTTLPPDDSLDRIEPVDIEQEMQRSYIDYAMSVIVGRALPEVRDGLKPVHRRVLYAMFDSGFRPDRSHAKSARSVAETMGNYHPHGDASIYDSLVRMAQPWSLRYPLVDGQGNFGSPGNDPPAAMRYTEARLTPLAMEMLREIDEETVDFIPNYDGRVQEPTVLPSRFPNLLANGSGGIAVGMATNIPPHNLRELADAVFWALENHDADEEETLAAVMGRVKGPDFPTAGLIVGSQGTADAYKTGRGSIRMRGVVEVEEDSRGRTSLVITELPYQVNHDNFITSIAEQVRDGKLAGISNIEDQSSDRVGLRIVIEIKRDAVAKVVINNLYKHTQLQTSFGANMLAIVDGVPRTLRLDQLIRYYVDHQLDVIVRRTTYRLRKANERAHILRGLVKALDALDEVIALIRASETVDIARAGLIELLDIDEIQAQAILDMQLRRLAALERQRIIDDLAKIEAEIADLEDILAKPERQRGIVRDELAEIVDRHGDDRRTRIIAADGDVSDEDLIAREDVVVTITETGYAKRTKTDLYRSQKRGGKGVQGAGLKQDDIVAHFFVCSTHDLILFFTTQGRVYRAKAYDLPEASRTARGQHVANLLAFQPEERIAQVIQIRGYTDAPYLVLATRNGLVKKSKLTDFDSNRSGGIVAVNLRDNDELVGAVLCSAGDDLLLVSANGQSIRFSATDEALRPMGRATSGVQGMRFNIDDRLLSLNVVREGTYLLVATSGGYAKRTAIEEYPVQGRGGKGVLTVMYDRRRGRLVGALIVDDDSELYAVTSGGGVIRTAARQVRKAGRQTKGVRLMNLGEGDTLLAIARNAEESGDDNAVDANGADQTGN

DNA gyrase subunit B = DNA gyrase subunit B (Mycobacterium smegmatis, UniProt P0C559); assay: Inhibition of Mycobacterium smegmatis DNA gyrase B expressed in Escherichia coli BL21 (DE3) pLysS cells assessed as reduction in ATPase activity incubated for 100 mins by inorganic phosphate detection assay; parameters: species or system Mycolicibacterium smegmatis
Sequence of DNA gyrase subunit B (P0C559 whole entry): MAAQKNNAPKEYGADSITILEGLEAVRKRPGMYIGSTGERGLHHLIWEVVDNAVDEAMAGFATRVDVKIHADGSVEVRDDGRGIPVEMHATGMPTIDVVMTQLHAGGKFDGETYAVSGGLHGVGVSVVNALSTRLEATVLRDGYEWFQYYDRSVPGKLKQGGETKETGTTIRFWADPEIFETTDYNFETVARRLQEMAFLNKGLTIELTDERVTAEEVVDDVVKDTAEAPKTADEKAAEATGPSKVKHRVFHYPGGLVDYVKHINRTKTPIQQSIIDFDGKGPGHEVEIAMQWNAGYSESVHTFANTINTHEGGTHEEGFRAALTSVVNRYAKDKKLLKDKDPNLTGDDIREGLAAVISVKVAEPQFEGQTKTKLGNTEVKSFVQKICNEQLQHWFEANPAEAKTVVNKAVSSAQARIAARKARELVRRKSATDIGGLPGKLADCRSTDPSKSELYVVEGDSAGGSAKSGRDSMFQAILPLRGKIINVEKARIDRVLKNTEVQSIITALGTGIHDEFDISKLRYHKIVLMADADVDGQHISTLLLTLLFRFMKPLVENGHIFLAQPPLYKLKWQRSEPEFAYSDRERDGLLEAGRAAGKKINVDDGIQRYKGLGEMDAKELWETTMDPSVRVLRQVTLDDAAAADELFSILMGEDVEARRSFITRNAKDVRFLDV

[3] = Cytotoxicity against mouse RAW264.7 cells assessed as inhibition of cell viability at 50 uM incubated for 48 hrs at 37 degC by MTT assay relative to control; assay type: cell-based; conditions: read-out: INH
Procedure, shortened: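 RAW 264.7 mouse macrophages, 5×10^5 cells per well, exposed to compound for 48 h at 37 °C under 5% CO2. MTT added 4 h before the end. Formazan dissolved in DMSO and absorbance read at 560 nm against blank. Triplicates, run twice.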

| SMILES | MIC [1] [µM] | IC50 [2] [µM] | IC50 (DNA gyrase subunit B) [µM] | cytotoxicity at 48 h, 50 µM [3] [%] |
| --- | --- | --- | --- | --- |
| CCOC(=O)c1cnc2ccc(C(F)(F)F)cc2c1Nc1ccc(OCCCN2CCOCC2)cc1 | 43.1 (≈ 21.7 µg/mL) | 16.4 | 38.8 | 20.2 |
| O=C(O)c1cnc2ccc(F)cc2c1Nc1ccc(OCCCN2CCOCC2)cc1 | 14.7 (≈ 6.25 µg/mL) | 16.9 | 31.3 | 10.8 |
| COc1ccc2ncc(C(=O)O)c(Nc3ccc(OCCCN4CCOCC4)cc3)c2c1 | 57.1 (≈ 25 µg/mL) | 12.9 | 20.6 | 11.4 |
| O=C(O)c1cnc2ccccc2c1Nc1ccc(OCCCN2CCOCC2)cc1 | 30.7 (≈ 12.5 µg/mL) | 21.8 | > 50 | 11.3 |
| CCN1CCN(CCCNc2ccc(Nc3c(C(=O)NN)cnc4ccc(F)cc34)cc2)CC1 | 3.3 (≈ 1.54 µg/mL) | 0.82 | 1.15 | 6.11 |
| NNC(=O)c1cnc2ccc(C(F)(F)F)cc2c1Nc1ccc(OCCCN2CCOCC2)cc1 | 36.4 (≈ 17.8 µg/mL) | 19.9 | 38.7 | 0.07 |
| CCOC(=O)c1cnc2ccccc2c1Nc1ccc(OCCCN2CCOCC2)cc1 | 28.7 (≈ 12.5 µg/mL) | 7.53 | 22.8 | 17.7 |
| CO[C@@H]1[C@@H](OC(N)=O)[C@@H](O)[C@H](Oc2ccc3c(O)c(NC(=O)c4ccc(O)c(CC=C(C)C)c4)c(=O)oc3c2C)OC1(C)C [NOVOBIOCIN] | > 200 | – | – | – |
| O=C(O)c1cnc2ccc(C(F)(F)F)cc2c1Nc1ccc(OCCCN2CCOCC2)cc1 | 13.2 (≈ 6.25 µg/mL) | 14.3 | 27.8 | 22.6 |
| CCN1CCN(CCCOc2ccc(Nc3c(C(=O)NN)cnc4ccc(F)cc34)cc2)CC1 | 3.34 (≈ 1.56 µg/mL) | 2.96 | 2.92 | 11.9 |
| CCOC(=O)c1cnc2ccccc2c1Nc1ccc(OCCCN2CCN(CC)CC2)cc1 | 13.5 (≈ 6.25 µg/mL) | 23.9 | > 50 | 21.4 |
| CCOC(=O)c1cnc2ccc(F)cc2c1Nc1ccc(NCCCN2CCN(CC)CC2)cc1 | 13 (≈ 6.25 µg/mL) | 7.99 | 16.9 | 20.2 |
| CCN1CCN(CCCNc2ccc(Nc3c(C(=O)NN)cnc4ccccc34)cc2)CC1 | 13.5 (≈ 6.04 µg/mL) | 9.42 | 10.8 | 3.36 |
| CCOC(=O)c1cnc2ccc(F)cc2c1Nc1ccc(OCCCN2CCN(CC)CC2)cc1 | 3.25 (≈ 1.56 µg/mL) | 11.8 | 23.6 | 21.6 |
| NNC(=O)c1cnc2ccc(F)cc2c1Nc1ccc(OCCCN2CCOCC2)cc1 | 28.4 (≈ 12.5 µg/mL) | 21.4 | 20.9 | 13.7 |
| COc1ccc2ncc(C(=O)NN)c(Nc3ccc(OCCCN4CCOCC4)cc3)c2c1 | 55.4 (≈ 25 µg/mL) | 10.4 | 10.6 | 6.26 |
| O=C(O)c1cnc2ccc(F)cc2c1Nc1ccc(NCCCN2CCOCC2)cc1 | 29.5 (≈ 12.5 µg/mL) | 4.44 | 15 | 13.1 |
| CCOC(=O)c1cnc2ccc(OC)cc2c1Nc1ccc(NCCCN2CCN(CC)CC2)cc1 | 25.4 (≈ 12.5 µg/mL) | 8.52 | 9.55 | 21.4 |
| COc1ccc2ncc(C(=O)O)c(Nc3ccc(NCCCN4CCOCC4)cc3)c2c1 | 28.6 (≈ 12.5 µg/mL) | 12.6 | 38.9 | 16.1 |
| CCOC(=O)c1cnc2ccc(F)cc2c1Nc1ccc(NCCCN2CCOCC2)cc1 | 13.4 (≈ 6.09 µg/mL) | 4.61 | 11.3 | 19.6 |
| CCOC(=O)c1cnc2ccc(C(F)(F)F)cc2c1Nc1ccc(OCCCN2CCN(CC)CC2)cc1 | 2.94 (≈ 1.56 µg/mL) | 0.69 | 0.97 | 27.3 |
| CO[C@H]1/C=C/O[C@@]2(C)Oc3c(C)c(O)c4c(O)c(c(/C=N/N5CCN(C)CC5)c(O)c4c3C2=O)NC(=O)/C(C)=C\C=C\[C@H](C)[C@H](O)[C@@H](C)[C@@H](O)[C@@H](C)[C@H](OC(C)=O)[C@@H]1C [RIFAMPIN] | 0.23 (≈ 0.189 µg/mL) | – | – | – |
| NNC(=O)c1cnc2ccc(C(F)(F)F)cc2c1Nc1ccc(NCCCN2CCOCC2)cc1 | 25.6 (≈ 12.5 µg/mL) | 19.9 | 47.2 | 7.94 |
| CCN1CCN(CCCNc2ccc(Nc3c(C(=O)NN)cnc4ccc(C(F)(F)F)cc34)cc2)CC1 | 30 (≈ 15.5 µg/mL) | 11 | 26.3 | 1.59 |
| CCN1CCN(CCCNc2ccc(Nc3c(C(=O)NN)cnc4ccc(OC)cc34)cc2)CC1 | 13.1 (≈ 6.25 µg/mL) | 2.55 | 3.26 | 2.56 |

| SMILES | MIC [1] [µM] | IC50 [2] [µM] | IC50 (DNA gyrase subunit B) [µM] | cytotoxicity at 48 h, 50 µM [3] [%] |
| --- | --- | --- | --- | --- |
| NNC(=O)c1cnc2ccccc2c1Nc1ccc(OCCCN2CCOCC2)cc1 | 2.4 (≈ 1.01 µg/mL) | 0.72 | 0.97 | 44.6 |
| CCOC(=O)c1cnc2ccc(OC)cc2c1Nc1ccc(OCCCN2CCOCC2)cc1 | 13.3 (≈ 6.22 µg/mL) | 13.3 | 14.9 | 21.2 |
| CCN1CCN(CCCOc2ccc(Nc3c(C(=O)NN)cnc4ccc(OC)cc34)cc2)CC1 | 11.6 (≈ 5.57 µg/mL) | 5.89 | 12.6 | 2.72 |
| CCN1CCN(CCCOc2ccc(Nc3c(C(=O)O)cnc4ccccc34)cc2)CC1 | 27.2 (≈ 11.8 µg/mL) | 10.2 | 21.7 | 13.4 |
| NNC(=O)c1cnc2ccc(F)cc2c1Nc1ccc(NCCCN2CCOCC2)cc1 | 23.6 (≈ 10.3 µg/mL) | 10.6 | 18.7 | 29.1 |
| COc1c(N2C[C@@H]3CCCN[C@@H]3C2)c(F)cc2c(=O)c(C(=O)O)cn(C3CC3)c12 [MOXIFLOXACIN] | 1.26 (≈ 0.506 µg/mL) | – | > 50 | – |
| CCOC(=O)c1cnc2ccc(OC)cc2c1Nc1ccc(NCCCN2CCOCC2)cc1 | 23.4 (≈ 10.9 µg/mL) | 9.32 | 22.3 | 19.3 |
| NNC(=O)c1ccncc1 [ISONIAZID] | 0.66 (≈ 0.0905 µg/mL) | – | – | – |
| COc1ccc2ncc(C(=O)NN)c(Nc3ccc(NCCCN4CCOCC4)cc3)c2c1 | 27.8 (≈ 12.5 µg/mL) | 15.3 | 44.9 | 9.59 |
| NNC(=O)c1cnc2ccccc2c1Nc1ccc(NCCCN2CCOCC2)cc1 | 44.9 (≈ 18.9 µg/mL) | 22.9 | > 50 | 6.48 |
| CCN1CCN(CCCNc2ccc(Nc3c(C(=O)O)cnc4ccc(OC)cc34)cc2)CC1 | 3.48 (≈ 1.61 µg/mL) | 0.93 | 1.32 | 20.1 |
| CCOC(=O)c1cnc2ccc(C(F)(F)F)cc2c1Nc1ccc(NCCCN2CCN(CC)CC2)cc1 | 1.47 (≈ 0.779 µg/mL) | 3.77 | 8.82 | 20.1 |
| O=C(O)c1cnc2ccccc2c1Nc1ccc(NCCCN2CCOCC2)cc1 | 7.69 (≈ 3.13 µg/mL) | 5.56 | 11.3 | 0.55 |
| CCN1CCN(CCCOc2ccc(Nc3c(C(=O)O)cnc4ccc(C(F)(F)F)cc34)cc2)CC1 | 19.8 (≈ 9.93 µg/mL) | 3.54 | 7.91 | 13.4 |
| CCOC(=O)c1cnc2ccc(C(F)(F)F)cc2c1Nc1ccc(NCCCN2CCOCC2)cc1 | 49.8 (≈ 25 µg/mL) | 3.12 | 6.62 | 20.2 |
| CCOC(=O)c1cnc2ccccc2c1Nc1ccc(NCCCN2CCN(CC)CC2)cc1 | 6.77 (≈ 3.13 µg/mL) | 3.25 | 11.7 | 20.4 |
| CCOC(=O)c1cnc2ccc(OC)cc2c1Nc1ccc(OCCCN2CCN(CC)CC2)cc1 | 11.6 (≈ 5.7 µg/mL) | 6.85 | 15.9 | 21.6 |
| O=C(O)c1cnc2ccc(C(F)(F)F)cc2c1Nc1ccc(NCCCN2CCOCC2)cc1 | 6.59 (≈ 3.13 µg/mL) | 3.77 | 7.89 | 19.1 |
| CCN1CCN(CCCOc2ccc(Nc3c(C(=O)O)cnc4ccc(F)cc34)cc2)CC1 | 6.91 (≈ 3.13 µg/mL) | 5.96 | 6.82 | 24.2 |
| CCOC(=O)c1cnc2ccccc2c1Nc1ccc(NCCCN2CCOCC2)cc1 | 14.4 (≈ 6.25 µg/mL) | 8.73 | 17.9 | 1.82 |
| CCN1CCN(CCCOc2ccc(Nc3c(C(=O)NN)cnc4ccc(C(F)(F)F)cc34)cc2)CC1 | 11.5 (≈ 5.95 µg/mL) | 9.33 | 11.9 | 20.1 |
| CCN1CCN(CCCNc2ccc(Nc3c(C(=O)O)cnc4ccccc34)cc2)CC1 | 11.8 (≈ 5.12 µg/mL) | 5.88 | 11.3 | 32.3 |
| CCOC(=O)c1cnc2ccc(F)cc2c1Nc1ccc(OCCCN2CCOCC2)cc1 | 21.7 (≈ 9.85 µg/mL) | 7.63 | 16.9 | 44.1 |
| CCN1CCN(CCCOc2ccc(Nc3c(C(=O)NN)cnc4ccccc34)cc2)CC1 | 13.9 (≈ 6.25 µg/mL) | 16.7 | 28.4 | 18.2 |
